Hits are enriched below; roughly 5.4% of the tested compounds scored in any of these assays.
PLAP activator: PLAP enzyme activators, biochemical, luminescence, HTS. activation fold at 20 µM. purified PLAP enzyme, luminescent substrate read-out; stronger effect = higher value. 96,000 tested, 1.2% active. Alkaline phosphatase, placental type (Homo sapiens), P05187; in the data active = activation fold above about 2
HePTP inh: inhibitors of human HePTP phosphatase, primary screen, biochemical, absorbance, leukemia target; recombinant HePTP phosphatase activity, OD absorbance; inhibition, % at 20 µM; 110,000 tested, 0.64% active; in the data active = inhibition above about 50%;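 also: plate controls were vehicle for no effect and reference inhibitor for full effect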
Target sequence (P35236 whole entry, looked up): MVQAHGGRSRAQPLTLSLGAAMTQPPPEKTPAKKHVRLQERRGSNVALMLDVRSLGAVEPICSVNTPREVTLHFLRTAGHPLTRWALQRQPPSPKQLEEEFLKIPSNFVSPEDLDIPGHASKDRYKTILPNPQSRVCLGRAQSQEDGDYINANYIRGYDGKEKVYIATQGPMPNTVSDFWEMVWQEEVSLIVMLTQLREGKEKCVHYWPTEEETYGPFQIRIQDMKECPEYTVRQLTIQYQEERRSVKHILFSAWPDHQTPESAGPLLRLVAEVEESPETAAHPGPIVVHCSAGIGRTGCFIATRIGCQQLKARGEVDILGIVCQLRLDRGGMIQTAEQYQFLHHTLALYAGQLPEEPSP
PostGolgi yeast: phenotypic screen on post-Golgi transport, primary screen; 98,000 tested, 0.9% active; post-Golgi transport phenotypic cell assay; inhibition, % at 10 µM; AID 739, 2007;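 also: yeast cells grown in 1536-well plates; yeast grown about 18 h at 30C before absorbance read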
PostGolgi ctrl: growth inhibition of yeast control strain, primary screen, counter-screen for post-Golgi transport modulator project; efflux-deficient yeast background strain, growth absorbance A615, 16 h; inhibition, % at 10 µM; 98,000 tested, 5% active; AID 738, 2007
Ecoli tolC: growth inhibitors of E. coli tolC mutant, primary screen, strain BW25113 ΔtolC::kan, 384-well; OD615; 65,000 tested, 2.2% active; growth inhibition, % at 10 µM (by protocol);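 active = growth inhibition at or above a cutoff equal to the mean over every tested compound plus 3 SD, cut at about 60% in these data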;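 also: growth measured after 20 h incubation at 37 °C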
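Test system – E. coli BW25113 ΔtolC::kan, tolC deletion mutant strain · Detection – OD at 615 nm · Buffer or medium – LB with kanamycin 50 µg/mL · Times – 20 h compound exposure of bacteria at 37 °C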
Ecoli WT expand: growth inhibitors of wild-type E. coli, primary screen, strain BW25113, expanded library, OD600; OD600 absorbance; growth inhibition, % at 100 µM; 98,000 tested, 0.15% active;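 active = growth inhibition above about 50% at one test dose, limit read from the data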;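 also: growth measured after 20 h incubation at 37 °C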
* marks the source's active call; other numbers are inactive results; nt = not tested or not shown. Rule as the data show it, unless noted: active = inhibition above about 30%; inactive = the rest.

SMILES | PLAP activator | HePTP inh | PostGolgi yeast | PostGolgi ctrl | Ecoli tolC | Ecoli WT expand
COC(=O)c1ccccc1NC(=O)Nc1ccc2c(c1)OCO2 | 0.7 | nt | -1 | 7 | nt | 2
CCCCCOc1ccc(CSC(=N)N)cc1[N+](=O)[O-] | 0.7 | nt | -3 | 6 | nt | 100*
CCSc1nnc(NC(=O)c2nc(-c3ccccc3)n(-c3ccccc3)n2)s1 | 1.4 | 5 | 2 | 16 | 78* | -8
CCOC(=O)N1CCN(S(=O)(=O)c2ccc(Br)s2)CC1 | 0.9 | 0 | -9 | 1 | 6 | 3
CCN(CC)CCOc1ccc([N+](=O)[O-])cc1 | nt | 4 | nt | nt | nt | nt
O=C1c2[nH]nc(-c3ccccc3O)c2C(c2cccc(Cl)c2)N1Cc1ccco1 (stereo not given) | 1.2 | 5 | -7 | 26 | 100* | -3
CCCc1nc(SCC(=O)N2CCc3ccccc3C2)c2ccccc2n1 | 1.4 | nt | 2 | 33* | nt | -11
CCOc1ccc(Oc2cc(NC(=O)c3ccco3)cc([N+](=O)[O-])c2)cc1 | 0.9 | 5 | -1 | 44* | nt | -3
CC1=C(C#N)c2nc(N)c(C#N)c(C)c2/C1=C/c1ccc(-c2ccccc2[N+](=O)[O-])o1 | nt | 81* | nt | nt | nt | nt
CCc1ccc2oc(=O)cc(CN(C)Cc3ccccc3)c2c1 | 1 | 9 | 7 | 28 | 100* | -7
O=C(NC1CCCCC1)O/N=C\c1ccc(Br)cc1 | nt | -1 | nt | nt | nt | nt
CCN(Cc1ccccc1)C(=O)CSc1nc(C)cc(C)c1C#N | 0.9 | 6 | 10 | 35* | 29 | -6
O=C(O)c1cccc([N+](=O)[O-])c1C(=O)Nc1ccc(Cl)cn1 | nt | -2 | nt | nt | nt | nt
CC(C)(C)n1nnnc1C(c1cccc(C#N)c1)N1CCC(Cc2ccccc2)CC1 (stereo not given) | 1.4 | 10 | -4 | 43* | 26 | -13
COc1ccc(Cl)cc1C(=O)Nc1ccc(S(=O)(=O)NC(C)=O)cc1 | nt | 7 | nt | nt | nt | nt
COc1ccc(C)cc1NC(=O)/C=C/c1ccccc1 | nt | -19 | nt | nt | nt | nt
O=c1/c(=C/c2cc(Cl)ccc2OCc2ccccc2F)sc2nc3ccccc3n12 | nt | -1 | nt | nt | nt | nt
COc1ccccc1C(=O)Nc1cc(Cl)ccc1O | 1 | 6 | -4 | -3 | 9 | -11
CCOc1cc(NC(=O)c2ccco2)c(OCC)cc1NC(=O)COc1ccccc1C | nt | -6 | nt | nt | -6 | nt
O=C(O)c1cccc(-n2cccc2/C=N/O)c1 | 1 | nt | 7 | 0 | -32 | -1
COC(=O)C1=C(C)N(c2cc(C)cc(C)c2)/C(=C\c2sccc2C)C1=O | nt | -11 | nt | nt | nt | nt
CCc1ccc(S(=O)(=O)NCCc2csc(-c3cccnc3)n2)s1 | 1.2 | nt | 5 | 4 | nt | 1
O=C(O)c1ccc([N+](=O)[O-])c2c1NC(c1ccccc1)C1CC=CC21 (stereo not given) | nt | 88* | nt | nt | nt | nt
c1ccc(Oc2nc(Oc3ccccc3)nc(N3CCOCC3)n2)cc1 | 0.9 | -6 | 5 | 31* | 21 | -12
O=C(c1ccco1)c1coc2ccc(Cl)cc2c1=O | nt | -11 | nt | nt | nt | nt
SMILES | PLAP activator | HePTP inh | PostGolgi yeast | PostGolgi ctrl | Ecoli tolC | Ecoli WT expand
CC1CCCN(c2ncnc3c2cnn3-c2ccccc2)C1 (stereo not given) | nt | 5 | nt | nt | 59 | nt
Cc1cccc(N2CCN(C(=O)CCCSc3nc4ccccc4[nH]3)CC2)c1C | 1.5 | nt | 10 | 39* | nt | -10
CCCn1c(CN(C)Cc2ccccc2)nc2c1c(=O)n(C)c(=O)n2C | nt | nt | nt | nt | -3 | nt
Cc1ccc(-n2nnnc2SCC(=O)Nc2cccc(NC(=O)c3ccco3)c2)cc1C | 0.8 | 4 | 2 | 38* | 21 | -4
CC(=O)NS(=O)(=O)c1ccc(NC(=O)C(C)(C)C)cc1 | nt | 0 | nt | nt | nt | nt
Clc1ccc(OCCn2c(-c3ccco3)nc3ccccc32)cc1 | 1.5 | nt | -3 | 53* | nt | -9

Screens (PubChem BioAssay)
